# Laboratory results reported in ChEMBL document CHEMBL1158800, “Antineoplastic agents. 545. Isolation and structure of turbostatins 1-4 from the Asian marine mollusk Turbo stenogyrus” (2005).
# Assays:
# Assay type in all cases: functional
# [1] = test system: P388; experiment: In vivo antitumor activity against mouse P388 cells at 4 to 800 mg/ kg; settings: dose mg/ kg 4-800
# [2] = test system: NCI-H460; experiment: Growth inhibition of human NCI-H460 cells after 48 hrs by particle counting method; settings: NCI-H460, 48 h
# [3] = test system: KM-20L2; experiment: Growth inhibition of human KM20L2 cells after 48 hrs by particle counting method; settings: KM-20L2, 48 h
# [4] = Growth inhibition of human MXPC3 cells after 48 hrs by particle counting method; settings: MXPC3, 48 h
# [5] = test system: P388; experiment: Growth inhibition of mouse P388 cells after 48 hrs by particle counting method; settings: P388, 48 h
# Method in brief: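 Murine P388 lymphocytic leukemia cells in 10% horse serum/Fisher medium, preincubated 24 hrs. Serial dilutions of the compounds were added and cells grown 48 hrs. Cell numbers were counted with a Z1 Coulter particle counter, and the ED50 for growth inhibition was calculated.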
# [6] = test system: SF-268; experiment: Growth inhibition of human SF268 cells after 48 hrs by particle counting method; settings: SF-268, 48 h
# [7] = test system: DU-145; experiment: Growth inhibition of human DU145 cells after 48 hrs by particle counting method; settings: DU-145, 48 h
# [8] = test system: MCF7; experiment: Growth inhibition of human MCF7 cells after 48 hrs by particle counting method; settings: MCF7, 48 h
SMILES,GI50 [2] [µg/mL],GI50 [5] [µg/mL],GI50 [7] [µg/mL],GI50 [8] [µg/mL],T/C [1],GI50 [3] [µg/mL],GI50 [4] [µg/mL],GI50 [6] [µg/mL]
NCCS(=O)(=O)O [TAURINE],–,–,–,–,123,–,–,–
CCCCCCCCCCC/C=C/[C@@H](O)[C@H](CO[C@@H]1O[C@H](CO)[C@@H](O)[C@H](O)[C@H]1O)NC(=O)CCCCCCCCCCCCCCCCC [TURBOSTATIN 2],0.53,0.15,1.7,0.39,–,0.35,1,1.9
CCCCCCCCCCC/C=C/[C@@H](O)[C@H](CO[C@@H]1O[C@H](CO)[C@H](O)[C@H](O)[C@H]1O)NC(=O)CCCCCCCCCCCCCCC [TURBOSTATIN 3],0.55,0.25,2.6,0.48,–,0.48,1.6,1.9

# Now from value to compound, other results behind:
GI50 [2] [µg/mL],GI50 [5] [µg/mL],GI50 [7] [µg/mL],GI50 [8] [µg/mL],SMILES,T/C [1],GI50 [3] [µg/mL],GI50 [4] [µg/mL],GI50 [6] [µg/mL]
0.34,0.27,1.6,0.44,CCCCCCCCCCC/C=C/[C@@H](O)[C@H](CO[C@@H]1O[C@H](CO)[C@@H](O)[C@H](O)[C@H]1O)NC(=O)CCCCCCCCCCCCCCC [TURBOSTATIN 1],–,0.35,0.71,0.98
0.49,0.29,2.6,0.44,CCCCCCCCCCC/C=C/[C@@H](O)[C@H](CO[C@@H]1O[C@H](CO)[C@H](O)[C@H](O)[C@H]1O)NC(=O)CCCCCCCCCCCCCCCCC [TURBOSTATIN 4],–,0.41,0.93,1.5
